An excerpt weighted towards active compounds, which were near 2.3% of everything screened.
OXTR ag: agonists of human oxytocin receptor; P30559; CHO-OTR cells, Fluo-8 calcium fluorescence; normalized: DMSO 0%, oxytocin 100%; activation, % at 3 µM; 320,000 tested, 0.32% active;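 active = activation above the mean of all tested compounds plus 3 SD, cutoff set per screening run, cut at about 20% in these data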;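 note: peak over basal fluorescence ratio from a 100 s FLIPR kinetic read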
Target sequence (P30559 whole entry, looked up): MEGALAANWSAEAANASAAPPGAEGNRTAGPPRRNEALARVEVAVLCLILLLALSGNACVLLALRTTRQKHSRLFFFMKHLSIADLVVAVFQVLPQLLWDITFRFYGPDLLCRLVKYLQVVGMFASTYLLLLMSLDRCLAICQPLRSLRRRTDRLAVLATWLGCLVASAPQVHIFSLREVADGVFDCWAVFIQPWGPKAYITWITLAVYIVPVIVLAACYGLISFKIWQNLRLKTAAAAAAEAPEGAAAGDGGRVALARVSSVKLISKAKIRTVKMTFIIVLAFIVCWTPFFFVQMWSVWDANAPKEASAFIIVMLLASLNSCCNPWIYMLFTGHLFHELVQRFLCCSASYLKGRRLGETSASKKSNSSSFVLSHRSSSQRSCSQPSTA
OXTR potentiate: human OXTR potentiation | P30559 | CHO-OTR cells, Fluo-8 calcium fluorescence, potentiator mode; 0% = oxytocin EC15, 100% = EC100 | activation, % at 3 µM | 320,000 tested, 0.061% active | AID 2445;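 active = activation above that plate's cutoff, the mean activation of tested compounds plus 3 SD, cut at about 6.6% in these data, passing the limit was not always enough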;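 note: 100% uses oxytocin at 75 nM as the full agonist control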
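System: human OTR in CHO cells; Also added: sub-maximal oxytocin, roughly EC15; Timing: compound 6 min at room temperature before oxytocin, 100 s read; Technique: Fluo-8 intracellular calcium fluorescence, ex 470-495, em 515-575 nm; Controls: oxytocin EC15 low and EC100 high; Replication: singlicate.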
TAAR1 antagonist: antagonists of human TAAR1 | Q96RJ0 | CHO RD-HGA16 TAAR1, Fluo-8 calcium fluorescence, antagonist | inhibition, % at 3 µM | 360,000 tested, 1.5% active | AID 624466;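 active = inhibition above a per-plate cutoff, the mean inhibition of test compounds on that plate plus 3 SD, cut at about 49% in these data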;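 note: 0% = DMSO plus EC80 beta-PEA response and 100% = DMSO alone without agonist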
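Test system: RD-HGA16 CHO cells with stable hTAAR1 and Gα16 / Probe or stimulus: EC80 β-phenethylamine stimulus / Times: seeding 17-24 h prior, 75-min 37 °C, 30-min RT dye loading / Detection: Fluo-8 calcium-sensitive fluorescence / Read-out basis: % inhibition scaled between DMSO and EC80 PEA controls / Repeats: singlicate, one well per test compound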
V1R ag counter: counter-screen for oxytocin receptor agonists: human V1a receptor agonists; P37288; CHO-V1R cells, Fluo-8 calcium fluorescence, agonist mode; 0% DMSO, 100% 3 nM vasopressin; activation, % at 3 µM; 320,000 tested, 0.25% active;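 active = activation above the mean activation of all tested compounds plus 3 SD, per screening run, cut at about 20% in these data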;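 note: signal is peak over basal fluorescence ratio across a 100 second FLIPR read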
TAAR1 agonist: human TAAR1 agonism. AID 624467. 360,000 tested, 0.99% active. CHO RD-HGA16 TAAR1, Fluo-8 calcium fluorescence; vehicle wells 0%, saturating PEA agonist 100%. activation, % at 3 µM. Q96RJ0;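 active = activation above the mean activation of all test compounds in the run plus 3 SD, cut at about 38% in these data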
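Signal – calcium-sensitive Fluo-8 signal, excitation 470-495, emission 515-575 nm · System – RD-HGA16 (CHO) cells co-expressing Gα16 and hTAAR1 · Incubation – 17-24 h seeding, 75 min 37 °C dye, 30 min RT · Compound dosing – 3 µM single concentration · Repeats – no replicates (n 1)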
nonsel antag count: nonselective antagonism, TAAR1 counter-screen; shares compounds with TAAR1 antagonist; counterscreen cell line, calcium fluorescence, antagonist mode; inhibition, % at 3 µM; 2,400 tested, 77% active; AID 651780; in the data active = inhibition above about 22%;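 note: CHO-Ga16 host cells stimulated with ATP at an EC80 level; 0% = agonist EC80 plus vehicle and 100% = vehicle without agonist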
TAAR1 antag conf: human TAAR1 antagonism, confirmed. TAAR1-expressing cells, fluorescence antagonist read-out. 2,400 tested, 40% active. shares compounds with TAAR1 antagonist. inhibition, % at 3 µM; in the data active = inhibition above about 49%;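 note: CHO-Ga16 host cells challenged with agonist PEA near its EC80; 0% = agonist at EC80 plus vehicle and 100% = vehicle with no agonist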
Ga16 nonsel ag: counter-screen for TAAR1 antagonists: nonselective Ga16 agonists. shares compounds with TAAR1 antagonist. Ga16-expressing cells, calcium fluorescence, agonist counterscreen. activation, % at 3 µM. 2,400 tested, 18% active. AID 651953; in the data active = activation above about 12%;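 note: 0% = vehicle wells and 100% = saturating stimulus response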
TAAR1 ag count: activates human TAAR1 in antagonist counter-screen | shares compounds with TAAR1 antagonist | 2,400 tested, 2% active | hTAAR1 cell line, fluorescence activation, agonist mode | activation, % at 3 µM | AID 651955; in the data active = activation above about 37%;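 note: CHO cells stably expressing TAAR1 with calcium dye readout; 0% = DMSO vehicle and 100% = full agonist response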
Active calls of the source: *.

For CCOC(=O)c1ccc(NC(=S)NCc2ccccc2)cc1 the results were OXTR ag 7, OXTR potentiate -14, TAAR1 antagonist 17, V1R ag counter 11 and TAAR1 agonist 6.
`CC(OC(=O)c1n[nH]c2ccccc12)C(=O)Nc1ccccc1[N+](=O)[O-]` (centres undefined) gave OXTR ag 3, OXTR potentiate -7, TAAR1 antagonist 5, V1R ag counter 4 and TAAR1 agonist 7.
Screening COCCCN1C(=O)c2ccc(C(=O)OCC(=O)NCCc3ccccc3)cc2C1=O returned OXTR ag 1, OXTR potentiate -3, TAAR1 antagonist 3, V1R ag counter 1 and TAAR1 agonist 0.
Cc1ccc(C)c(N(CC(=O)Nc2ccccc2C(=O)NCc2ccco2)S(=O)(=O)c2ccccc2)c1 was read as OXTR ag 0, OXTR potentiate -7, TAAR1 antagonist 79*, V1R ag counter 1, TAAR1 agonist 8, nonsel antag count 35*, TAAR1 antag conf 58*, Ga16 nonsel ag 6 and TAAR1 ag count 8.
Screening Cc1ccc(C(=O)Nc2cccc(C(=O)N/N=C/c3ccc(F)cc3)c2)cc1 returned OXTR ag 4, OXTR potentiate -13, TAAR1 antagonist 63*, V1R ag counter 10, TAAR1 agonist 11, nonsel antag count 37*, TAAR1 antag conf 53*, Ga16 nonsel ag 10 and TAAR1 ag count 11.
Screening COCc1ccc(C(=O)Nc2cccc(S(=O)(=O)N(C)c3ccccc3)c2)cc1 returned OXTR ag 11, OXTR potentiate -12, TAAR1 antagonist 53*, V1R ag counter 7, TAAR1 agonist 10, nonsel antag count 32*, TAAR1 antag conf 38, Ga16 nonsel ag 8 and TAAR1 ag count 5.
Screening Cc1cc2c(c(C)c1Cl)C(c1ccc3c(c1)OCO3)CC(=O)O2 (centres undefined) returned TAAR1 antagonist 38 and TAAR1 agonist 6.
O=C([C@H](Cc1ccccc1)NS(=O)(=O)c1ccc(Cl)cc1)N1CC[C@@]2(O)CCCC[C@H]2C1 was read as OXTR ag 1, OXTR potentiate -10, TAAR1 antagonist 56*, V1R ag counter 1, TAAR1 agonist 26, nonsel antag count 24*, TAAR1 antag conf 46, Ga16 nonsel ag 8 and TAAR1 ag count 9.
Screening CC(C)C(=O)N1CCN(c2ccccc2NC(=S)NC(=O)/C=C/c2ccco2)CC1 returned OXTR ag -2, OXTR potentiate -4, TAAR1 antagonist 51*, V1R ag counter -1, TAAR1 agonist 6, nonsel antag count 19, TAAR1 antag conf 46, Ga16 nonsel ag 4 and TAAR1 ag count 13.
NC(Cc1ccc(C(F)(F)F)cc1)c1csc(Nc2ncccn2)n1 (centres undefined) was read as TAAR1 antagonist 9 and TAAR1 agonist 19.
`COc1ccc(OC)c(NC(=O)c2cccc(N3C(=O)C4C5C=CC(C6CC56)C4C3=O)c2)c1` (centres undefined) gave OXTR ag 5, OXTR potentiate -10, TAAR1 antagonist 75*, V1R ag counter 10, TAAR1 agonist 11, nonsel antag count 46*, TAAR1 antag conf 62*, Ga16 nonsel ag 13* and TAAR1 ag count 10.
For COc1ccccc1N1CCN(C(=O)c2cccc(S(=O)(=O)N3c4ccccc4CC3C)c2)CC1 (centres undefined) the results were TAAR1 antagonist 75*, TAAR1 agonist 11, nonsel antag count 39*, TAAR1 antag conf 50*, Ga16 nonsel ag 10 and TAAR1 ag count 10.
`COc1ccc(C(C)(C)C)cc1NC(=O)COc1ccc(-c2nnco2)cc1` gave OXTR ag 0, OXTR potentiate -6, TAAR1 antagonist 35, V1R ag counter 1 and TAAR1 agonist 11.
`C(=N\Nc1nn[nH]n1)/c1ccccc1` gave OXTR ag 0, OXTR potentiate 3, TAAR1 antagonist -5, V1R ag counter 0 and TAAR1 agonist 2.
`O=C(OCC(=O)N1CCN(C(=O)c2ccco2)CC1)c1cc(-c2cccc(Br)c2)nc2ccccc12` gave OXTR ag -2, OXTR potentiate -9, TAAR1 antagonist 58*, V1R ag counter 0, TAAR1 agonist 17, nonsel antag count 34*, TAAR1 antag conf 44, Ga16 nonsel ag 5 and TAAR1 ag count 1.
Cc1ccnc(NC(=O)c2ccc(S(=O)(=O)N3CCCC3)cc2)c1 was read as OXTR ag -1, OXTR potentiate 1, TAAR1 antagonist 7, V1R ag counter 1 and TAAR1 agonist 0.
Screening O=C(/C=C/c1ccc(Cl)cc1Cl)NC(=S)Nc1ccc(CN2CCOCC2)cc1 returned OXTR ag 0, OXTR potentiate 5, TAAR1 antagonist -6, V1R ag counter 2 and TAAR1 agonist 1.
For COc1ccc(-c2cc(C(=O)N(C)CC(=O)Nc3cccc(F)c3)c3ccccc3n2)cc1 the results were OXTR ag 0, OXTR potentiate -12, TAAR1 antagonist 82*, V1R ag counter 1, TAAR1 agonist 8, nonsel antag count 41*, TAAR1 antag conf 61*, Ga16 nonsel ag 10 and TAAR1 ag count 6.
Screening CCOC(=O)c1c(C)[nH]c(C(=O)N/N=C/c2cccc(OC)c2)c1C returned OXTR ag 1, OXTR potentiate -2, TAAR1 antagonist 55*, V1R ag counter 4, TAAR1 agonist 17, nonsel antag count 21, TAAR1 antag conf 41, Ga16 nonsel ag 11 and TAAR1 ag count 12.
CC1(C)CC2(CCO1)N1CC3(C)CN2CC(C)(C1)C3=O (centres undefined) was read as OXTR ag 0, OXTR potentiate -9, TAAR1 antagonist -18, V1R ag counter 0 and TAAR1 agonist 7.
Screening COc1ccccc1CC(=O)Nc1nc(-c2ccc(F)c(F)c2)cs1 returned OXTR ag 0, OXTR potentiate -9, TAAR1 antagonist 51*, V1R ag counter 3, TAAR1 agonist -1, nonsel antag count 22*, TAAR1 antag conf 40, Ga16 nonsel ag 9 and TAAR1 ag count 13.

Screens (PubChem)
